{"source": "PubChem BioAssay AID743247", "about": "(Broad Institute, 2014)", "note": "Several values for one entry are separate records, joined by “and”; a condition that tells them apart may be missing. Equal values may be shown once. The whole screen tested about 350,000 compounds, of which about 300 (0.086%) were called active.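 The calls were made as follows: active = mean inhibition across replicates of 30% or more, regardless of how many single replicates reach that level; inconclusive = mean under 30% yet at least half of replicates reach 30%; inactive = the rest.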 What follows is part of a selection rich in actives, with near analogues and random picks from the rest."}
{"assay": "inhibitors of fibronectin matrix deposition, primary screen, AH1F cells, Alexa488-fibronectin fluorescence, plate reader (AID 743247);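 also: positive control wells lacked labelled fibronectin entirely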", "settings": "AH1F fibroblasts, overnight, at 12.6 µM, active compounds read high", "procedure,_shortened": "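Assay system: AH1F fibroblasts / Quantity: 10000 cells per well / Medium: DMEM plus 2% serum, read in PBS / Reagent: labelled fibronectin 24 nM / Dosing: single dose, pinned / Times: 1 h cell attachment, overnight exposure to compound and label / Signal: fluorescence, ex 485 nm, em 525 nm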"}
{"smiles": "CC(C)NC(=O)N(C)C[C@H]1Oc2c(cccc2N(C)C)C(=O)N(C)C[C@H]1C", "inhibition": "0.739% (inactive)"}
{"smiles": "C/C(=N/NC(=O)C1COc2ccccc2O1)c1ccco1", "note": "(stereo not given)", "inhibition": "-7.65% (inactive)"}
{"smiles": "C[C@@H]1CN(C)C(=O)c2cc([N+](=O)[O-])ccc2O[C@@H]1CN(C)C(=O)OC(C)(C)C", "inhibition": "-15.7% (inactive)"}
{"smiles": "C=C(C)C[C@H]1CCn2cc(nn2)COCCNC1=O", "inhibition": "-4.67% (inactive)"}
{"smiles": "O=C1NCCCOCc2cn(nn2)CC[C@@H]1Cc1ccc(-c2ccccc2)cc1", "inhibition": "1.3% (inactive)"}
{"smiles": "O=C(C[C@H]1C=C[C@@H](NC(=O)c2ccc(F)cc2)[C@@H](CO)O1)NCCc1ccncc1", "inhibition": "10.9% (inactive)"}
{"smiles": "COc1ccc(Nc2nc(N)nc(CSC(=S)N3CCC(C)CC3)n2)cc1", "inhibition": "4.46% (inactive)"}
{"smiles": "Cc1ccc(Nc2nnc(SCc3ccccc3)s2)cc1", "inhibition": "30.3% (active)"}
{"smiles": "CC(C)NC(=O)N[C@@H]1CC[C@H](CC(=O)NC2Cc3ccccc3C2)O[C@H]1CO", "inhibition": "10.9% (inactive)"}
{"smiles": "O=C(C[C@@H]1CC[C@@H](NS(=O)(=O)c2ccc(F)cc2)[C@@H](CO)O1)NCCc1ccncc1", "inhibition": "-5.79% (inactive)"}
{"smiles": "C[C@H](CO)N1C[C@H](C)[C@@H](CN(C)Cc2ccc(Cl)c(Cl)c2)Oc2ccc(NC(=O)Cn3cnnn3)cc2CC1=O", "inhibition": "-6.99% (inactive)"}
{"smiles": "CC(=O)Nc1ccc2c(c1)CC(=O)N(C)C[C@H](C)[C@H](CN(C)S(C)(=O)=O)O2", "inhibition": "-0.444% (inactive)"}
{"smiles": "COCC(=O)Nc1ccc2c(c1)OC[C@@H](C)N(Cc1ccccc1C(=O)O)C[C@@H](C)[C@H](OC)CN(C)C2=O", "inhibition": "-5.62% (inactive)"}
{"smiles": "CC(C)NC(=O)N(C)C[C@@H]1OCCCC[C@H](C)Oc2ccc(NC(=O)Nc3ccccc3)cc2C(=O)N([C@H](C)CO)C[C@@H]1C", "inhibition": "1.11% (inactive)"}
{"smiles": "CC(=O)N1[C@H](CO)[C@@H](c2ccc(-c3ccc(F)cc3)cc2)[C@H]1CNC(=O)C1CC1", "inhibition": "-16% (inactive)"}
{"smiles": "Cc1cccc(-n2ncc(Cl)c(Cl)c2=O)c1", "inhibition": "51.7% (active)"}
{"smiles": "CCC(=O)Nc1ccc2c(c1)C(=O)N(C)C[C@H](OC)[C@@H](C)CN(Cc1nccs1)[C@H](C)CO2", "inhibition": "8.21% (inactive)"}
{"smiles": "CC(C)NC(=O)Nc1cccc2c1O[C@@H](CN(C)C(=O)NC(C)C)[C@@H](C)CN(C)C2=O", "inhibition": "3.55% (inactive)"}
{"smiles": "NC(c1ccccc1)c1csc(NC(=O)Nc2cccc(C(F)(F)F)c2)n1", "note": "(stereo not given)", "inhibition": "0.914% (inactive)"}
{"smiles": "CN1C(=O)c2cc(NC(=O)c3cccs3)ccc2OC[C@H]2O[C@@H](CC(=O)NCC3CC3)CC[C@@H]21", "inhibition": "-3.33% (inactive)"}
{"smiles": "C[C@H](CO)N1C[C@H](C)[C@@H](CN(C)C(=O)Nc2cccc(F)c2)OCc2ccccc2-c2ccccc2C1=O", "inhibition": "6.45% (inactive)"}
{"smiles": "N#Cc1ccc(-c2ccc(C3[C@@H]4CN(S(=O)(=O)c5cccc(Cl)c5)C[C@H]3N4)cc2)cc1", "note": "(stereo not given in full)", "inhibition": "-6.82% (inactive)"}
{"smiles": "c1ccc(-c2ccc(C3[C@@H]4CN(Cc5cccnc5)C[C@H]3N4)cc2)cc1", "note": "(stereo not given in full)", "inhibition": "-4.82% (inactive) and -10.1% (inactive)"}
{"smiles": "C[C@H]1CN([C@@H](C)CO)C(=O)c2c(c3ccccc3n2C)-c2ccccc2CO[C@@H]1CN(C)C(=O)Nc1ccnc(N2CCOCC2)c1", "inhibition": "4.14% (inactive)"}
{"smiles": "C[C@@H]1CN(C)C(=O)c2cccc(N(C)C)c2O[C@H]1CN(C)S(C)(=O)=O", "inhibition": "-2.39% (inactive)"}
{"smiles": "O=C(NCc1ccc(F)cc1)[C@@H]1[C@@H](CO)[C@@H]2Cn3c(cccc3=O)[C@@H]2N1C(=O)c1cccnc1", "inhibition": "12.8% (inactive)"}
{"smiles": "O=C(C[C@@H]1CC[C@H](NC(=O)C2CCC2)[C@@H](CO)O1)NC1CCCCC1", "inhibition": "-5.05% (inactive)"}
{"smiles": "O=C(NC(=O)c1ccccc1)Nc1ccccc1O", "inhibition": "-0.509% (inactive)"}
{"smiles": "C[C@H]1CN(C)C(=O)c2cc(N(C)C)ccc2O[C@H]1CN(C)C(=O)OC(C)(C)C", "inhibition": "-2.56% (inactive)"}
{"smiles": "O=C(C1CCC1)N1CC(=O)N2[C@H](CO)[C@H](c3ccc(C#CCc4ccccc4)cc3)[C@@H]2C1", "inhibition": "-13.2% (inactive)"}
{"smiles": "O=C(NC[C@@H]1[C@@H](c2ccccc2)[C@@H](CO)N1Cc1ccccn1)C1CCC1", "inhibition": "-14.4% (inactive)"}
{"smiles": "O=C(C[C@@H]1C=C[C@@H](NC(=O)c2cccnc2)[C@H](CO)O1)NCc1ccncn1", "inhibition": "11.1% (inactive)"}
{"smiles": "CC(C)NC(=O)N[C@H]1CC[C@H](CC(=O)NCCCN(C)C)O[C@H]1CO", "inhibition": "-22.3% (inactive)"}
{"smiles": "CO[C@H]1CN(C)C(=O)c2cc(NC(=O)NC(C)C)ccc2OC[C@@H](C)NC[C@@H]1C", "inhibition": "-16.2% (inactive)"}
{"smiles": "COc1ccc2c3c(n(C)c2c1)[C@H](CO)NCC31CN(Cc2cc(F)ccc2F)C1", "inhibition": "-4.09% (inactive)"}
{"smiles": "O=C1[C@H](Cc2ccc(C(F)(F)F)cc2)CCn2nncc2COC[C@@H]2CCCCN12", "inhibition": "4.17% (inactive)"}
{"smiles": "CCc1nc2c(OCCc3cccc(OC)c3)cccn2c1N(C)C(=O)c1ccc(C)cc1", "inhibition": "30.8% (active)"}
{"smiles": "CC(C)[C@@H]1COCc2cn(nn2)CC[C@@H](C)C(=O)N1", "inhibition": "-0.112% (inactive)"}
{"smiles": "C[C@@H](C(=O)N(C)C[C@H]1OCc2ccccc2-c2c(n(C)c3ccccc23)C(=O)N([C@@H](C)CO)C[C@@H]1C)c1ccccc1", "inhibition": "-2.51% (inactive)"}
{"smiles": "CC(=O)N1C[C@@H]2C(c3ccccc3)[C@H](C1)N2Cc1ccc(F)cc1", "note": "(stereo not given in full)", "inhibition": "-14.1% (inactive) and 0.287% (inactive)"}
{"smiles": "Cc1cccc(S(=O)(=O)N2CC[C@@H]3[C@H]2c2cc(C#Cc4ccccc4F)ccc2N[C@@H]3CO)c1", "inhibition": "15.8% (inactive)"}
{"smiles": "O=C(C[C@H]1C[C@H]2c3cc(NC(=O)CC4CC4)ccc3O[C@H]2[C@H](CO)O1)NCc1cc(F)ccc1F", "inhibition": "-4.07% (inactive)"}
{"smiles": "COc1ccccc1S(=O)(=O)N1C[C@@H](O)COC[C@H]2O[C@H](CC(=O)O)CC[C@@H]21", "inhibition": "-7.66% (inactive)"}
{"smiles": "O=C1N[C@H](Cc2ccccc2)COCc2cn(nn2)CC[C@@H]1Cc1ccc(-c2ccccc2)cc1", "inhibition": "7.74% (inactive)"}
{"smiles": "Cc1cccc(-c2ccc(C3[C@H]4CNC[C@@H]3N4S(=O)(=O)c3ccccc3F)cc2)c1", "note": "(stereo not given in full)", "inhibition": "6.27% (inactive) and -0.776% (inactive)"}
{"smiles": "COc1ccccc1NC(=O)N[C@H]1CC[C@H](CCNC(=O)Cc2ccccn2)O[C@@H]1CO", "inhibition": "1.21% (inactive)"}
{"smiles": "CCCc1cn(CC[C@H]2CC[C@@H](NC(=O)C3CCOCC3)[C@@H](CO)O2)nn1", "inhibition": "0.091% (inactive)"}
{"smiles": "CCC(=O)Nc1ccc2c(c1)C(=O)N(C)C[C@@H](OC)[C@@H](C)CN(C(=O)CN(C)C)[C@@H](C)CO2", "inhibition": "2.05% (inactive)"}
{"smiles": "O=C(C[C@H]1CC[C@@H]2[C@H](COC[C@H](O)CN2CCC(F)(F)F)O1)NCC1CC1", "inhibition": "-3.5% (inactive)"}
{"smiles": "O=C(OCC(O)C(O)COC(=O)c1ccccc1)c1ccccc1", "note": "(stereo not given)", "inhibition": "2.45% (active)"}
{"smiles": "COC(=O)C[C@H]1CC[C@@H]2[C@@H](COc3ccc(NC(=O)Nc4ccc(Cl)cc4)cc3C(=O)N2C)O1", "inhibition": "-17.5% (inactive)"}
{"smiles": "CO[C@H]1CN(C)C(=O)c2cc(NS(=O)(=O)c3ccccc3)ccc2OC[C@@H](C)N(Cc2nccs2)C[C@@H]1C", "inhibition": "-0.524% (inactive)"}
{"smiles": "C[C@@H]1CN([C@H](C)CO)C(=O)c2c(c3ccccc3n2C)-c2ccccc2CO[C@@H]1CN(C)Cc1ccccc1C(F)(F)F", "inhibition": "3.35% (inactive)"}
{"smiles": "COc1ccc2c3c([nH]c2c1)[C@@H](CO)N(C)CC31CCN(S(=O)(=O)c2ccc(C)cc2)CC1", "inhibition": "3.31% (inactive)"}
{"smiles": "CCCC(=O)Nc1ccc2c(c1)OC[C@H](C)N(CCc1ccccc1)C[C@H](C)[C@@H](OC)CN(C)C2=O", "inhibition": "-9.33% (inactive)"}
{"smiles": "O=C(C1CCCCC1)N1CC2(C1)[C@H](c1ccccc1)[C@H](CO)N2CC1CCCC1", "inhibition": "-10.3% (inactive)"}
{"smiles": "COc1ccc(-c2ccc3c(c2)[C@@H]2[C@@H](CCN2C(=O)NC2CCCC2)[C@@H](CO)N3C)cc1", "inhibition": "5.47% (inactive)"}
{"smiles": "CN1c2ccc(-c3cccc(C#N)c3)cc2[C@H]2[C@H](CCN2S(=O)(=O)c2cccc(F)c2)[C@@H]1CO", "inhibition": "13.8% (inactive)"}
{"smiles": "CO[C@H]1CN(C)C(=O)c2ccc(NC(=O)C3CC3)cc2OC[C@@H](C)N(C(=O)c2ccccn2)C[C@@H]1C", "inhibition": "2.68% (inactive)"}
{"smiles": "O=C(C[C@@H]1CC[C@@H](NC(=O)C2CC2)[C@@H](CO)O1)NCc1ccccc1Cl", "inhibition": "-5.16% (inactive)"}
{"smiles": "O=C(N[C@@H]1CC[C@H](CCn2cc(-c3ccccc3)nn2)O[C@H]1CO)c1cnccn1", "inhibition": "15% (inactive)"}
{"smiles": "COc1cccc(C(=O)Nc2ccc3c(c2)OC[C@H](C)NC[C@H](C)[C@H](OC)CN(C)C3=O)c1", "inhibition": "3.33% (inactive)"}
{"smiles": "CCOC(=O)c1cnc(SCc2nc(N)nc(Nc3ccc(OC)cc3)n2)nc1N", "inhibition": "14.2% (active)"}
{"smiles": "C[C@H](CO)N1C[C@H](C)[C@@H](CN(C)C(=O)C2CC2)Oc2ncc(C#CC(C)(C)O)cc2C1=O", "inhibition": "-19.9% (inactive)"}
{"smiles": "CN(C)c1ccc2c(c1)[C@H]1C[C@H](CC(=O)NCc3ccc(Cl)cc3)O[C@H](CO)[C@H]1O2", "inhibition": "1.04% (inactive)"}
{"smiles": "CC(=O)NC[C@H]1[C@H](c2ccc(C3=CCCCC3)cc2)[C@@H](CO)N1C(=O)NC(C)C", "inhibition": "-4.24% (inactive)"}
{"smiles": "C[C@@H]1CN([C@H](C)CO)C(=O)c2ccccc2-c2ccccc2CO[C@H]1CN(C)S(=O)(=O)c1ccsc1", "inhibition": "1.86% (inactive)"}
{"smiles": "Cc1ccc(Nc2nnc(SC(C)C(=O)NC3CC3)s2)cc1", "note": "(stereo not given)", "inhibition": "9.55% (inactive)"}
{"smiles": "CO[C@@H]1CN(C)C(=O)c2cc(NC(=O)c3cccc(Oc4ccccc4)c3)ccc2OC[C@H](C)NC[C@@H]1C", "inhibition": "15.5% (inactive)"}
{"smiles": "C[C@H]1CCCCO[C@H](CN(C)C(=O)Nc2ccc(F)cc2)[C@@H](C)CN([C@@H](C)CO)C(=O)c2cc(NC(=O)CCC(F)(F)F)ccc2O1", "inhibition": "7.35% (inactive)"}
